HKDC1 activator = HKDC1 hexokinase activators, primary screen, biochemical, fluorescence, uHTS; Q2TB90; recombinant HKDC1, G6PDH/diaphorase resazurin fluorescence; stronger effect = lower value; activity change, negative = activation, % at 20 µM; 340,000 compounds, 0.056% hits; AID 493187, 2011;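 active = activation of 40% or more at 20 µM, a change of -40% or lower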
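System: in-house human HKDC1 enzyme, G6PDH and diaphorase coupling enzymes; Quantity: 5 µg/mL HKDC1 final; Buffer or medium: Tris/MgCl2 buffer, pH 8.0; Dosing: single compound dose of 20 µM, 1% DMSO final; Times: 90 min reaction at room temperature, dark; Detection: coupled resazurin-to-resorufin fluorescence, Ex 525/Em 613 nm.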
* marks the source's active call; other numbers are inactive results. A selection follows.

SMILES	HKDC1 activator
CCC(C)C(N)C1=NC(C(=O)N[C@@H](CC(C)C)C(=O)N[C@H](CCC(=O)[O-])C(=O)N[C@H](C(=O)N[C@H]2CCCCNC(=O)[C@H](CC(N)=O)NC(=O)[C@@H](CC(=O)[O-])NC(=O)[C@H](Cc3cnc[nH]3)NC(=O)[C@@H](Cc3ccccc3)NC(=O)[C@H]([C@@H](C)CC)NC(=O)[C@@H](CCCN)NC2=O)[C@@H](C)CC)CS1.[Zn+2] (some centres undefined)	91.6
CC(=NNC(=S)N1CCN(C2CCCCCC2)CC1)c1ccccn1	-42.4*
Cc1cccc(N=C2NN=C(c3c(C)[nH]c4ccccc34)CS2)c1	-41.0*
Oc1ccc2ccccc2c1C=NC1CCCCC1	35.2
CCc1ccc(C2=NNC(=Nc3cccc(S(=O)(=O)N(C)C)c3)SC2)cc1	-177.3*
S=C1Cc2ccccc2N1	-302.6*
O=C(N/N=C/c1ccc(O)cc1O)c1ccc(CN2C(=O)c3cccc4cccc2c34)cc1	-41.1*
CC1CCc2c(c3ccccc3n2C(=O)CCl)C1 (centres undefined)	45.6
Cc1ccc(SSc2cc(C)ccc2N)c(N)c1	-44.3*
CCOc1ccccc1Nc1nnc(SCc2nnc(-c3cc(OC)c(OC)c(OC)c3)o2)s1	48.2
CC1(C)Cc2ccccc2C2=NNC(=O)C2=N1	53.0
N=C1N(c2ccccc2)C(=S)C(=Nc2ccccc2)N1c1ccccc1	-77.4*
N=C1/C(=C\c2ccc(-c3ccc(C(=O)O)cc3)o2)C(=O)N=C2SC=C(c3ccccc3)N12	39.8
Cc1cc(C)cc(-n2c(N)c(C(=O)Nc3c(C)n(C)n(-c4ccccc4)c3=O)c3nc4ccccc4nc32)c1	38.2
CC(=O)C1=C(c2ccccc2)N(C(C)=O)n2c(C)nnc2S1	-314.6*
O=C(O)c1ccc(NC2=C/C(=N/S(=O)(=O)c3ccccc3)c3ccccc3C2=O)cc1	71.9
CC(=O)NC1C(=O)N(CCN2CCOCC2)c2ccc(C)cc21 (centres undefined)	85.7
O=C1C=CC(=O)c2c(O)c(CO)c(CO)c(O)c21	48.5
Cc1cc(C)c2c(=N)c3ccccc3n(CCCCCCCCn3c4ccccc4c(=N)c4c(C)cc(C)nc43)c2n1	74.2
C=CCn1nc([N+](=O)[O-])nc1Sc1cccc2cccnc12	-46.5*
O=C(/C=C/c1ccc(Br)o1)OCc1nc2ccsc2c(=O)[nH]1	58.3
Cc1ccc(SC2=C(N(C)C)C(=O)c3ccccc3C2=O)cc1	57.4
O=C(CCNC(=O)c1ccc([N+](=O)[O-])cc1)NCCC1=CCCCC1	35.0
Cc1onc(C(=O)Nc2ccc(OC(F)(F)F)cc2)c1[N+](=O)[O-]	79.1
COc1ccc(Oc2cc(C)nc(Cl)n2)nn1	-77.8*
SMILES	HKDC1 activator
CC(C)Nc1nnc(SCC(=O)Nc2ccc3c(c2)C(=O)c2ccccc2C3=O)s1	43.1
COc1cc(NS(=O)(=O)c2ccc(NC(=O)c3ccc(F)cc3)cc2)ncn1	-58.8*
COc1cccc2cc(C(=O)Nc3ccc(F)cc3)c(=Nc3ccc(C(=O)O)cc3)oc12	77.0
COCCN(C(=O)COC(=O)c1cc2c(s1)CCC2)c1c(N)n(Cc2ccccc2)c(=O)[nH]c1=O	35.1
O=C(O)[C@@H](c1ccccc1)N1Cc2ccccc2C1=O	52.0
NC1=C(Br)C(=O)c2ncccc2C1=O	37.9
CC(C)C(C(=O)O)N1C(=O)/C(=C/C=C/c2ccco2)SC1=S (centres undefined)	50.5
COC1=CC(=O)C=C(OC)C1=O	65.7
Cc1ccc2c(c1C)-c1c(ccc(C)c1C)C(=O)C2=O	38.0
Cc1cc2cc(CCNC(=O)c3cccc([N+](=O)[O-])c3)c(=O)[nH]c2cc1C	40.1
C=CCN1C=C2C(=O)C(C)(OC(=O)CCC(=O)OC)C(=O)C(Br)=C2C=C1c1ccc(OC)cc1 (centres undefined)	35.6
COC(=O)c1ccc(CCc2cc(O)c(Br)cc2O)cc1	69.1
COc1ccc(-c2[nH]c(-c3ccc(SC)cc3)nc2SCC(=O)Nc2nccs2)cc1	-54.3*
Cc1oc2c(c1C(=O)c1ccc(Cl)cc1)C(=O)C(=O)c1ccccc1-2	54.6
COc1ccc(C(=O)/C=C/c2ccsc2)cc1CSCC(=O)O	35.7
CC(=O)Oc1cccc2c1C(=O)C1CC=CC(OC(C)=O)C1C2=O (centres undefined)	-44.5*
Cc1onc(-c2ccccc2)c1C(=O)NNC(=S)NC(=O)c1ccc(Br)cc1	-51.2*
COc1ccc([C@@H]2C[C@H](c3ccccc3)Oc3cc(OC)c(OC)c(OC)c32)cc1	36.7
CCCCNC(=O)c1sc(=S)n2c1[nH]c(=O)c1ccccc12	37.8
COC(=O)Cn1c2ccc(F)cc2c2nc(C)sc21	-92.0*
CC(=NNC(=S)N1CC2CCC(CC2)C1)c1cnccn1	-46.6*
COc1cccc(CC(Cc2nc3ccccc3[nH]2)c2nc3ccccc3[nH]2)c1 (centres undefined)	49.7
CCN1CCN(c2cc3c(nn2)Oc2ccccc2N3C)CC1	-43.8*
COc1ccc(CN2C=C3C(=O)C(C)(OC(=O)C4CCCC4)C(=O)C=C3C=C2c2ccsc2)cc1 (centres undefined)	35.4
Cc1ccc(C(=O)ONc2ccc(N=NC(=O)c3ccccc3O)cc2)cc1	65.0
SMILES	HKDC1 activator
Cc1ccc(C2=NNC(=Nc3ccc(F)cc3)SC2)cc1	-69.6*
Cc1cc2cc(CN(Cc3cccs3)S(=O)(=O)c3ccc4c(c3)OCCO4)c(=O)[nH]c2cc1C	-47.0*
CCOc1ccc2nc3cc(N=Nc4ccc(N)nc4N)ccc3c(N)c2c1	37.3
O=C(O)c1cccc(-c2ccc(/C=c3/sc4nc5ccccc5n4c3=O)o2)c1	47.9
O=C1C=CC(=O)C(CNc2ccc(C(=O)OCc3ccccc3)cc2)=C1	46.7
Cc1cc(C)n2nc(SCc3nnc(SCc4ccccc4C)s3)nc2n1	52.6
Cc1onc(-c2ccccc2)c1C(=O)NNC(=S)NC(=O)/C=C/c1cccs1	-57.2*
COC1=C(C)C(=O)C2=C(C1=O)C1C3CC4=C(C(=O)C(OC)=C(C)C4=O)C(CNC(=O)C(C)=O)N3C(C#N)C(C2)N1C (centres undefined)	60.5
COc1ncnc2c1oc1nc(C(C)C)c3c(c12)CC(C)(C)OC3	53.1
Cn1c(/N=C/c2c(O)ccc3ccccc23)nc2ccccc21	53.7
CC(C)c1nc2oc3c(NCc4ccccn4)ncnc3c2c2c1COC(C)(C)C2	35.3
O=C1NC(=S)S/C1=C\c1ccc(SCc2ccco2)o1	50.6
Cc1cc(C)c(S(=O)(=O)Nc2cc(SCC(=O)O)c(O)c3ccccc23)cc1C	54.1
O=C(C1=C(c2ccccc2)C(=O)c2ccccc2C1=O)c1ccccc1	58.2
CN(C)c1ccc(C=c2c3cc(O)ccc3n3c2cc(-c2ccccc2)[n+]3C)cc1	55.5
O=C1NC(=S)N/C1=C/c1cc2c(cc1[N+](=O)[O-])OCO2	-66.8*
Cc1ccccc1S(=O)(=O)c1c(C)cc(C)n(CC(C)C)c1=O	71.5
CCOC(=O)c1ccc(N=C2C(=S)N(c3ccc(C(=O)OCC)cc3)C(=N)N2/N=C/c2ccccc2)cc1	-136.4*
O=C(N/N=C1/C(=O)c2cccc3cccc1c23)c1ccc(Cl)cc1	43.5
NC1=CC(=O)C(=O)c2ccccc21	49.4
Cc1ccc(-n2c3nc(=O)[nH]c(=O)c-3cc3cc([N+](=O)[O-])ccc32)cc1	49.4
COc1cc(/C=C2\SC(c3ccc(C)cc3)=NC2=O)cc(OC)c1O	47.5
Cc1cc(C)c(S(=O)(=O)/N=C2/C=C(Sc3ncn[nH]3)C(=O)c3ccccc32)cc1C	63.7
